Compound activity from PubChem.
FN deposit inh – inhibitors of fibronectin matrix deposition, primary screen, AH1F cells, Alexa488-fibronectin fluorescence, plate reader; AH1F fibroblasts, overnight; inhibition, % at 12.6 µM; hit rate 0.086% among 350,000;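 active = mean inhibition across replicates of 30% or more, regardless of how many single replicates reach that level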
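test system = AH1F fibroblasts assembling fluorescent fibronectin matrix | quantity = 10000 AH1F cells per well | buffer or medium = DMEM plus 2% serum, read in PBS | doses = single dose, pinned | incubation = 1 h cell attachment, overnight exposure to compound and label | detection = fluorescence at 485 nm excitation, 525 nm emission | read-out basis = inhibition from reduced deposited-fibronectin fluorescence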
ERAP1 inh – human ERAP1 aminopeptidase inhibitors, primary screen, biochemical, single point, plate reader | Endoplasmic reticulum aminopeptidase 1 (Homo sapiens), Q9NZ08 | recombinant ERAP1, Leu-AMC fluorescence, 60 min | inhibition, % at 10.7 µM | hit rate 0.15% among 340,000 | AID 652197, 2013;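 active = mean replicate inhibition of at least 30%, or all replicates individually reaching that 30% level; inactive = mean below 30% and not every replicate reaching it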
Target sequence (Q9NZ08 whole entry, looked up): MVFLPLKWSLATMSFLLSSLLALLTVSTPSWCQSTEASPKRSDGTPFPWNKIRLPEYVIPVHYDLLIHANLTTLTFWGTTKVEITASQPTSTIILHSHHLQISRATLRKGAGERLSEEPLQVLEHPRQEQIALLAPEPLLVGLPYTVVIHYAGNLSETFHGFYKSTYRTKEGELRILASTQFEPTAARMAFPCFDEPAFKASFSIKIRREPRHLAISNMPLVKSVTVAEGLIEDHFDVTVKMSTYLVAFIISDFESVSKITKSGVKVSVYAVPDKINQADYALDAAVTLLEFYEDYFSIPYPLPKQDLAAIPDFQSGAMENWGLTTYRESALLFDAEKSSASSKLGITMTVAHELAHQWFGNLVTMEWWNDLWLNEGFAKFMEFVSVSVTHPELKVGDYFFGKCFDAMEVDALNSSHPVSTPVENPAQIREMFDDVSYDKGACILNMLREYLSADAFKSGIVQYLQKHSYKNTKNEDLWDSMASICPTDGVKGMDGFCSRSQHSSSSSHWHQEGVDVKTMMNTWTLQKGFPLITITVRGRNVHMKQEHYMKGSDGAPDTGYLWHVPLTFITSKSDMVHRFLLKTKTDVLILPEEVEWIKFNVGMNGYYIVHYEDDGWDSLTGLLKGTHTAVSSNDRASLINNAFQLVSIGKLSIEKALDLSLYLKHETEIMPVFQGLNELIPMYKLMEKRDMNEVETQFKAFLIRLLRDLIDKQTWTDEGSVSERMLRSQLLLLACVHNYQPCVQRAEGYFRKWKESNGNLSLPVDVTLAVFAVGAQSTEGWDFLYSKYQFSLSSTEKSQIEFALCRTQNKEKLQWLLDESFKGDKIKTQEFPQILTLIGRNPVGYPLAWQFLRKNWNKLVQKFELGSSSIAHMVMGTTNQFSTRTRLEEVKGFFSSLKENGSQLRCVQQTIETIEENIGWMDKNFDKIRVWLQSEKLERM
FGF22 binding – binders of human FGF22 protein, primary screen, FGF22 synaptogenesis inhibitor project, biophysical, thermal shift, single point; Fibroblast growth factor 22 (Homo sapiens), Q9HCT0; recombinant FGF22 thermal shift, SYPRO orange fluorescence; percent of sucrose octasulfate shift, DMSO zero; activity (Tm shift, normalised), % at 9.99 µM; hit rate 1.5% among 340,000;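 active = mean Tm shift, scaled 0 neutral to 100 positive control, at about 1.3% or above, every replicate too, limit read from the data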
SIRT5 inh – SIRT5 desuccinylase inhibitors, primary screen, biochemical, fluorescence imaging, single point, set 5; hit rate 1.1% among 330,000; NAD-dependent protein deacylase sirtuin-5, mitochondrial (Homo sapiens), Q9NXA8; Purified SirT5, succinyl-peptide AMC, trypsin-coupled fluorescence; inhibition, % at 15 µM; in the data active = inhibition above about 15%
PGC1a acetyl inh – inhibitors of PGC1a acetylation signal, primary screen, cell-based, U2OS, AlphaScreen, inhibitor mode; AlphaScreen anti-acetyl-lysine; with virally co-expressed GCN5 acetyltransferase; inhibition, % at 15.6 µM; hit rate 0.17% among 350,000; AID 651687, 2012;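 active = every replicate shows inhibition of at least 40%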
Of the large screens only hits and unclear results are named; the others gave an inactive call. Hits are enriched below; roughly 2.2% of the tested compounds scored in any of these assays.

CCc1nnc(NC(=O)c2oc3cc(C)c(C)cc3c2C)s1	none (no result: ERAP1 inh, FGF22 binding, SIRT5 inh, PGC1a acetyl inh)
COc1ccc(CC(=O)Nc2ccc(C(=O)NCC(C)C)cc2)cc1	SIRT5 inh 18.1 (no result: FGF22 binding)
COc1ccc(S(=O)(=O)N(C)C[C@H]2Oc3cc(C#CC4CCCC4)ccc3S(=O)(=O)N([C@H](C)CO)C[C@@H]2C)cc1	SIRT5 inh 15.1
O=S(=O)(c1ccccc1)N1CC2(C1)[C@H](c1ccccc1)[C@H](CO)N2CCC(F)(F)F	SIRT5 inh 17
O=C(c1ccccc1O)N1CCOCC1	FGF22 binding 43
CCOC(=O)C1=C(c2ccccc2)NC(=S)NC1C (stereo not given)	none (no result: ERAP1 inh, FGF22 binding, SIRT5 inh)
CC(C)NC(=O)Nc1ccc2c(c1)C(=O)N([C@@H](C)CO)C[C@H](C)[C@@H](CN(C)C(=O)Nc1ccc3c(c1)OCO3)OCCCC[C@H](C)O2	none
CC1C[N+](=C2C=C(N3CCOCC3)CC(C)(C)C2)CC(C)O1 (stereo not given)	ERAP1 inh 55
C[C@H]1CN(C)C(=O)Cc2ccccc2O[C@H]1CN(C)C(=O)OC(C)(C)C	none (no result: ERAP1 inh, FGF22 binding, SIRT5 inh, PGC1a acetyl inh)
CCOC(=O)CSc1nc2cc(OCC)ccc2cc1C#N	SIRT5 inh 21 (no result: FGF22 binding, PGC1a acetyl inh)
CNC(=O)CSc1nnc(-c2ccc3c(c2)OCO3)n1C	FGF22 binding 43 (no result: PGC1a acetyl inh)
O=C(O)c1cc(-c2ccc(/C=N/N3C(=O)C4C5C=CC(CC5)C4C3=O)o2)ccc1Cl (stereo not given)	none
C[C@H](CO)N1C[C@H](C)[C@@H](CN(C)Cc2ccc(Cl)c(Cl)c2)Oc2ccc(NC(=O)c3ccncc3)cc2CC1=O	SIRT5 inh 17 (no result: FN deposit inh)
CC=Cc1ccc2n(c1=O)C[C@@H]1[C@@H](CO)[C@H](C(=O)NCc3ccccc3)[C@H]2N1Cc1ccccc1OC (mixture of isomers)	none (no result: FN deposit inh, FGF22 binding)
COCC(=O)N(C)C[C@@H]1Oc2ncc(C#Cc3cccnc3)cc2C(=O)N([C@@H](C)CO)C[C@@H]1C	none
Cc1ccc(S(=O)(=O)N2[C@@H](c3ccc(C#N)cc3)C(C(=O)O)=C[C@H]2CC2CCCC2)cc1	FGF22 binding 1.4
COc1ccc(CN(C)C[C@H]2Oc3ccc(NC(=O)Nc4c(C)noc4C)cc3CC(=O)N([C@@H](C)CO)C[C@@H]2C)cc1	none
O=C1NC[C@@H](CCCCN2C[C@H](Cc3ccccc3)N(CCC3CCCCC3)C(=O)C2=O)N(CCc2ccccc2)C1=O	none (no result: ERAP1 inh, PGC1a acetyl inh)
C[C@@H]1CN([C@@H](C)CO)C(=O)Cc2cc(NC(=O)Cc3cn(C)c4ccccc34)ccc2O[C@@H]1CN(C)Cc1ccc(-c2ccccc2)cc1	SIRT5 inh 15.2 (no result: FN deposit inh)
C[C@H](CO)N1C[C@H](C)[C@H](CN(C)S(=O)(=O)c2ccccc2)Oc2ncc(Br)cc2C1=O	none (no result: FN deposit inh)
C[C@@H]1CN([C@H](C)CO)C(=O)c2c(c3ccccc3n2C)-c2ccccc2CO[C@@H]1CN(C)Cc1cccc2c1OCCCO2	SIRT5 inh 20
O=C(Nc1cccc(S(=O)(=O)Nc2ccccc2F)c1)c1ccc2ccccc2n1	none
C1=CCN(c2nc(N3CCOCC3)nc(N3CCCc4ccccc43)n2)CC1	FGF22 binding 43.5 (no result: SIRT5 inh)
O=[N+]([O-])c1ccc(CS(=O)c2ccccc2)cc1 (stereo not given)	none (no result: FN deposit inh, PGC1a acetyl inh)
C[C@H]1CN([C@@H](C)CO)C(=O)Cc2cc(NS(=O)(=O)c3ccc(Cl)cc3)ccc2O[C@@H]1CN(C)Cc1ccc(Cl)c(Cl)c1	SIRT5 inh 15 (no result: FN deposit inh)
CC(=O)c1ccc(N=C2SCCCN2C(=O)C2CCCC2)cc1	FGF22 binding 43 (no result: PGC1a acetyl inh)
COC(=O)N(C)C[C@H]1OCc2ccccc2-c2c(n(C)c3ccccc23)C(=O)N([C@@H](C)CO)C[C@@H]1C	SIRT5 inh 18
COC(=O)c1ccc2nc(NC(=O)C(C)(C)C)sc2c1	FGF22 binding 43
CO[C@H]1CN(C)C(=O)c2cc(NC(=O)c3ccccc3F)ccc2OC[C@@H](C)N(CC2CCOCC2)C[C@@H]1C	none
O=C(Cc1c(F)cccc1Cl)Nc1cccc(S(=O)(=O)NC2=NCCCCC2)c1	none (no result: PGC1a acetyl inh)
